The source made the active and inactive calls. The calls are words filed in the database; no cut-off is given here.

Test [1] has as its system HepG2. In words: Inhibition of PCSK9 promotor activity in human HepG2 cells harbouring pGL3-PCSK9-HNF mutant at 6.25 to 12.5 uM incubated for 24 hrs by luciferase assay. It is filed as functional, cell-based. As to conditions: dose 6.25-12.5 µM. The method, boiled down:
(§1)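 HepG2 cells were seeded at 8 × 10⁵ per well and transiently transfected with pGL3-PCSK9-D4 (−440 to −94 region), or with SRE- or HNF-mutant constructs. At 48 h post-transfection, cells were treated 24 h with compound or simvastatin 5 μM. Promoter activity was read as luciferase luminescence.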

Test [2] deals with HepG2. In words: Induction of LDLR expression in human HepG2 cells at 6.25 incubated for 24 hrs in presence of simvastatin by Western blot analysis. Format: functional, cell-based. The gist of the method:
(§2)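 HepG2 cells were treated overnight or for 24 h, alone or with simvastatin 40 μM. Lysates (1 % NP-40, 150 mM NaCl, 50 mM Tris-HCl pH 7.5) were loaded at 25 µg protein on 4–20 % SDS-PAGE. Blots were probed for proPCSK9, mature PCSK9 and LDLR, and densitometry was normalized to β-actin or GAPDH. Mean ± SD of three independent experiments.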
Background: A western blot detects proteins with antibodies after separation by electrophoresis.

Test [3] concerns HepG2. In words: Downregulation of PCSK9 mRNA level in human HepG2 cells by qRT-PCR analysis. Format: functional, cell-based. As to conditions: dose 6.25-25 µM. The gist of the method:
(§3)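 Total RNA was taken from treated HepG2 cells for RT-qPCR of PCSK9, FAS and HMG-CoA reductase. Cycling was 50 °C 10 min, 95 °C 2 min, then 40 cycles of 95 °C 5 s and 60 °C 10 s. Relative quantification used ΔΔCt against 18S, corrected for primer efficiency. Mean ± SD of three independent experiments.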
On the technique in general: Quantitative PCR measures a nucleic acid by following its amplification.

A short description of test [4]: Downregulation of extracellular PCSK9 level in human HepG2 cells at 6.25 to 12.5 uM under conditioned media by ELISA method relative to control. It is filed as functional. Particulars: dose 6.25-12.5 µM. The gist of the method: (§4)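 Secreted PCSK9 was measured in HepG2 conditioned media with a human PCSK9 DuoSet sandwich ELISA. Media were centrifuged at 15000 rpm for 10 min and diluted before reading absorbance at 450 nm. Values were normalized to HepG2 total protein content. Mean ± SD of three independent experiments.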
(In general: An ELISA detects its analyte on a solid surface through an enzyme-linked reagent.)

Test [5] in a line: Downregulation of PCSK9 expression in human HepG2 cells at 6.25 to 12.5 uM by Western blot analysis relative to control. It is filed as functional. As to conditions: dose 6.25-12.5 µM. The gist of the method:
as §2

Test [6] concerns HepG2. Briefly: Effect on HMG-CoA reductase mRNA level in human HepG2 cells at 6.25 to 25 uM by qRT-PCR analysis. Format: functional, cell-based. Particulars: dose 6.25-25 µM. The method, boiled down: as §3
The test system of test [7] is HepG2. Briefly: Effect on HMG-CoA reductase mRNA level in human HepG2 cells at 50 to 100 uM by qRT-PCR analysis. Format: functional, cell-based. As to conditions: dose 50-100 µM. The method, boiled down: as §3
In test [8] the test system is HepG2. Briefly: Downregulation of proPCSK9 protein expression in human HepG2 cells at 6.25 uM by Western blot analysis. It is filed as functional, cell-based. The gist of the method: as §2
Test [9] has as its system HepG2. In words: Inhibition of basal PCSK9 activity in human HepG2 cells at 6.25 to 12.5 uM incubated for 24 hrs by luciferase assay. As to conditions: dose 6.25-12.5 µM. Format: functional, cell-based. The method, boiled down: as §1
The test system of test [10] is HepG2. Briefly: Effect on FAS mRNA level in human HepG2 cells at 6.25 to 25 uM by qRT-PCR analysis. Particulars: dose 6.25-25 µM.
Test [11] in a line: Downregulation of simvastatin induced PCSK9 expression in human HepG2 cells at 12.5 uM by Western blot analysis relative to control. It is filed as functional. The gist of the method:
as §2

Test [12] can be described thus: Downregulation of proPCSK9 protein expression in human HepG2 cells at 12.5 uM by Western blot analysis relative to control. Format: functional. The gist of the method:
as §2

Test [13] concerns HepG2. In words: Downregulation of mature PCSK9 protein expression in human HepG2 cells at 6.25 uM by Western blot analysis. Format: functional, cell-based. The method, boiled down: as §2
The test system of test [14] is HepG2. In words: Inhibition of PCSK9 transcription activity in human HepG2 cells harbouring FLAG tagged PCSK9 at 6.25 to 12.5 uM incubated for 24 hrs by luciferase assay. Format: functional, cell-based. As to conditions: dose 6.25-12.5 µM.
Test [15] has as its system HepG2. Briefly: Downregulation of PCSK9 level in human HepG2 cells at 6.25 to 12.5 uM under conditioned media by ELISA method. It is filed as functional, cell-based. As to conditions: dose 6.25-12.5 µM. The gist of the method: as §4
Test [16] deals with HepG2. In words: Inhibition of simvastatin induced PCSK9 activation in human HepG2 cells at 6.25 to 12.5 uM incubated for 24 hrs by luciferase assay. Particulars: dose 6.25-12.5 µM. Format: functional, cell-based. The method, boiled down: as §1
The test system of test [17] is HepG2. Briefly: Inhibition of PCSK9 promotor activity in human HepG2 cells harbouring pGL3-PCSK9-SRE mutant at 6.25 to 12.5 uM incubated for 24 hrs by luciferase assay. It is filed as functional, cell-based. As to conditions: dose 6.25-12.5 µM. The gist of the method:
as §1

Test [18] in a line: Downregulation of mature PCSK9 protein expression in human HepG2 cells at 12.5 uM by Western blot analysis relative to control. Format: functional. The gist of the method: as §2

Regarding `CCCCCNc1cc(C)n(Cc2ccc(Cl)cc2)c(=O)c1`, the inhibition result in [1], in test [9], in test [14] and in test [17] was “inactive” in each case. In addition, the outcome in test [2], in [7] and in test [15] was Active. In addition, the Activity result is “Dose-Dependent Effect” in test [3]; 35.8% in test [4]; 65% in test [5]; 100% in test [11]; 100% in test [12]; 100% in [18]. Further, the result in test [6], in test [8], in test [10] and in test [13] was inactive. In test [16], the inhibition entry is “Active”.

Values taken from ChEMBL document CHEMBL5505959, “Identification of 4-amino-2-Pyridones as new potent PCSK9 inhibitors: From phenotypic hit discovery to in vivo tolerability” (Eur J Med Chem, 2024).
